Assay results from BindingDB's records for doi:10.1021/acsmedchemlett.1c00308 (Uniformed Services University of The Health Sciences, 2021).

Test system: ERG (ERG oncoprotein, ETS transcription factor) in VCaP cells
Assay: Inhibition of ERG in human VCaP cells after 48 hrs by Western blotting analysis
In short: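 In VCaP prostate cancer cells, ERG and RIOK2 protein levels were measured by Western blot after treatment. IC50 values were derived from the concentration-response of protein inhibition.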

Q: O=S(=O)(O)c1cccc2c(S(=O)(=O)O)cccc12 was tested. Which IC50 did it give?
A: > 500 nM

Q: How did the IC50 turn out when Oc1ccc2ccccc2c1/N=N/c1nccs1 [DNDI1417016] was run?
A: 310 nM
